The results in this text go back to ChEMBL document CHEMBL4257469, “Deciphering the role of hydrophobic and hydrophilic bile acids in angiogenesis using in vitro and in vivo model systems” (Medchemcomm, 2017).

Series [1] is filed under the species Danio rerio. In words: Antiangiogenic activity in Tg(fli:eGFP) zebrafish embryo assessed as effect on phynotypic changes after 72 hrs post fertilization by fluorescence microscopic analysis. It is filed as functional, organism-based. The method in brief: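 Tg(fli1:eGFP) zebrafish embryos were selected at 48 hpf, 20–25 per well, and exposed to bile acids at 6.25, 12.5 and 25 μM in embryo water from DMSO stocks. Vehicle was 0.1% DMSO. At 72 hpf the solutions were replaced with fresh embryo water. Embryos were anesthetized with tricaine and imaged by stereo and fluorescence microscopy for sub-intestinal vessel sprouting and branching. Two experiments, 50 embryos per group.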

For series [2], the species on record is Danio rerio. As to the kind of experiment: Pro-angiogenic activity in Tg(fli:eGFP) zebrafish embryo assessed as increase in branching of sub-intestinal veins at 12.5 uM after 72 hrs post fertilization by fluorescence microscopic analysis. Format: functional, organism-based. The method, boiled down: (§1)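 Tg(fli1:eGFP) embryos selected at 48 hpf, 20–25 per well, raised at 28.5 °C. Bile acids (DMSO stock, diluted in embryo water) given at 6.25, 12.5 or 25 μM; 0.1% DMSO as vehicle control. Solutions replaced with fresh water at 72 hpf, embryos anaesthetised with tricaine and sub-intestinal vessels imaged by fluorescence. Scored as percentage of embryos; two experiments, 50 embryos/group.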

Series [3] deals with HUVEC. As to the kind of experiment: Cytotoxicity against HUVEC assessed as reduction in cell death up to 12.5 uM after 24 hrs by MTT assay. It is filed as cell-based. The following applies: human. The method, boiled down:
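HUVECs (passages 2–5, complete EBM-2) seeded at 5 × 10³ cells/well and left 24 h to adhere. Serum-starved 4 h, then exposed to bile acids (serial dilutions, 100 to 6.25 μM) in complete medium for 24 h. MTT added for 4 h at 37 °C, formazan dissolved in DMSO, absorbance read at 550 nm. Run in triplicate; three independent experiments.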

Series [4] concerns HUVEC. As to the kind of experiment: Cytotoxicity against HUVEC assessed as reduction in cell viability at 6.25 to 100 uM after 24 hrs by MTT assay. Format: cell-based. As to conditions: human. The method in brief: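 HUVECs at passages 2–5 were seeded at 5 × 10^3 cells per well in complete EBM-2 and allowed to adhere for 24 h. They were serum-starved 4 h, then given serially diluted bile acids (100 to 6.25 μM) in complete medium for 24 h. MTT was added for 4 h at 37 °C. Formazan was dissolved in DMSO and absorbance read at 550 nm. Three independent experiments.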

Series [5] is filed under the species Danio rerio. As to the kind of experiment: Pro-angiogenic activity in Tg(fli:eGFP) zebrafish embryo assessed as arcades formation at 12.5 uM after 72 hrs post fertilization by fluorescence microscopic analysis. It is filed as functional, organism-based. The method in brief:
as §1

Series [6] relates to HUVEC. As to the kind of experiment: Increase in VEGFR1 m-RNA expression in HUVEC at 12.5 uM after 12 to 24 hrs by RT-qPCR analysis. Format: functional, cell-based. As to conditions: Homo sapiens. The method, boiled down:
(§2)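 HUVECs treated with 12.5 μM bile acid or DMSO for 12 and 24 h. Total RNA extracted and 1 μg reverse-transcribed. SYBR-green qPCR for VEGFR1/VEGFR2: 95 °C 10 min, then 40 cycles of 95 °C 5 s / 60 °C 30 s. ΔΔCT normalised to GAPDH and expressed as fold change over control; repeated twice.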

The test system of series [7] is HUVEC. As to the kind of experiment: Induction of angiogenesis in HUVEC assessed as increase in tube formation at 12.5 uM after overnight incubation by inverted microscopic analysis. Format: functional, cell-based. As to conditions: Homo sapiens. The method in brief: (§3)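 Wells coated with Matigel:plain EBM-2 (1:1). HUVECs added at 2 × 10⁵ cells/well with bile acid (12.5 or 25 μM) or vehicle and left overnight. Bright-field images at 10× from five fields per well; nodes and tube lengths counted. Triplicate, three independent experiments; one-way ANOVA with Dunnett's test.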

Series [8] deals with HUVEC. As to the kind of experiment: Pro-angiogenic activity in HUVEC assessed as decrease in VE-cadherin expression at 12.5 uM after overnight incubation by FITC-conjugated phalloidin staining based confocal microscopic analysis. It is filed as functional, cell-based. The following applies: Homo sapiens. The method, boiled down:
(§4)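 HUVECs grown to 70% confluency on coverslips and treated with bile acids overnight. Fixed in 4% paraformaldehyde for 5 min and blocked with 1% BSA/0.1% Triton X-100 for 2 h. Stained with anti-VE-cadherin (1:200, 4 °C overnight) plus Alexa-488 secondary, FITC-phalloidin (1:100) for F-actin, and DAPI. Confocal imaging; repeated twice.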

Series [9] concerns HUVEC. As to the kind of experiment: Induction of angiogenesis in HUVEC assessed as increase in number of nodes at 12.5 uM after overnight incubation by inverted microscopic analysis relative to control. It is filed as functional, Homo sapiens. The method, boiled down:
as §3

Series [10] concerns HUVEC. In words: Antiangiogenic activity in HUVEC assessed as inhibition of endothelial tube formation at 25 uM after overnight incubation by inverted microscopic analysis. It is filed as functional, cell-based. As to conditions: Homo sapiens. The method, boiled down: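 HUVECs at passages 2–5 were seeded at 2 × 10^5 cells per well on a gelled basement membrane matrix, made as Matrigel mixed 1:1 with plain EBM-2. Bile acids were added at 12.5 and 25 μM, with DMSO as vehicle control, and cells were treated overnight. Bright-field images were taken at 10× from five fields per well. Nodes and tube lengths were quantified. Runs were in triplicate; statistics by one-way ANOVA (Dunnett).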

The species entered for series [11] is Danio rerio. In words: Pro-angiogenic activity in Tg(fli:eGFP) zebrafish embryo assessed as increase in sprouting of sub-intestinal veins at 12.5 uM after 72 hrs post fertilization by fluorescence microscopic analysis. It is filed as functional, organism-based. The method, boiled down:
as §1

The species entered for series [12] is Danio rerio. In words: Pro-angiogenic activity in Tg(fli:eGFP) zebrafish embryo assessed as sub-intestinal vein baskets extending towards ventral side at 12.5 uM after 72 hrs post fertilization by fluorescence microscopic analysis. Format: functional, organism-based. The method, boiled down:
as §1

The species entered for series [13] is Danio rerio. In words: Pro-angiogenic activity in Tg(fli:eGFP) zebrafish embryo at 6.25 uM after 72 hrs post fertilization by fluorescence microscopic analysis. It is filed as functional, organism-based. The method, boiled down: as §1
The test system of series [14] is HUVEC. As to the kind of experiment: Increase in VEGFR2 m-RNA expression in HUVEC at 12.5 uM after 12 to 24 hrs by RT-qPCR analysis. Format: functional, cell-based. As to conditions: Homo sapiens. The method in brief: as §2
The subject of series [15] is HUVEC. In words: Induction of angiogenesis in HUVEC assessed as increase in tube length at 12.5 uM after overnight incubation by inverted microscopic analysis. Format: functional, cell-based. As to conditions: Homo sapiens. The method, boiled down:
as §3

Series [16] relates to HUVEC. In words: Pro-angiogenic activity in HUVEC assessed as stress fiber formation at 12.5 uM after overnight incubation by FITC-conjugated phalloidin staining based confocal microscopic analysis. As to conditions: Homo sapiens. Format: functional, cell-based. The method in brief: as §4
For series [17], the species on record is Danio rerio. As to the kind of experiment: Pro-angiogenic activity in Tg(fli:eGFP) zebrafish embryo assessed as increase in sprouting and branching of sub-intestinal vessels (after 72 hrs post fertilization by fluorescence microscopic analysis. It is filed as functional, organism-based. The method in brief:
as §1

For series [18], the system named is HUVEC. As to the kind of experiment: Increase in MMP9 level in HUVEC at 12.5 uM after 24 hrs by ELISA. The following applies: Homo sapiens. Format: functional, cell-based. The method in brief:
(§5)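 HUVECs in 6-well plates treated with 12.5 μM bile acid or DMSO vehicle. Medium supernatant collected 12 and 24 h after treatment. MMP9 measured by ELISA with HRP read-out at 405 nm, concentration interpolated from an MMP9 standard curve. Experiments done in duplicate.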

In series [19] the test system is HUVEC. In words: Pro-angiogenic activity in HUVEC assessed as decrease in cell-to-cell contact at 12.5 uM after overnight incubation by FITC-conjugated phalloidin staining based confocal microscopic analysis. Format: functional. The following applies: Homo sapiens. The method in brief: as §4
The species entered for series [20] is Danio rerio. As to the kind of experiment: Toxicity in zebrafish embryo assessed as reduction in embryo survival up to 50 uM. As to conditions: in vivo. It is filed as organism-based.
Series [21] deals with HUVEC. As to the kind of experiment: Increase in wound healing in HUVEC at 12.5 uM after 18 to 24 hrs by phase contrast microscopic analysis. Format: functional, cell-based. As to conditions: Homo sapiens. The method in brief: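 HUVECs grown to a confluent monolayer in 12-well plates and serum-deprived overnight. Scratched with a p200 tip, washed with DPBS, then given complete EBM-2 with 12.5 μM bile acid or DMSO vehicle. Imaged from a marked reference point at 0 h and after 18–24 h (phase contrast, 10×); percentage of migrated cells versus control. Triplicate; Dunnett's test.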

Series [22] has as its system HUVEC. As to the kind of experiment: Decrease in MMP9 level in HUVEC at 12.5 uM after 24 hrs by ELISA. The following applies: Homo sapiens. It is filed as functional, cell-based. The method in brief: as §5

Active and inactive are the calls of the source. The rule behind the calls is not given here.

In the case of `O=c1cc(N2CCOCC2)oc2c(-c3ccccc3)cccc12`, the result in series [1] was Active.

As for `C[C@H](CCC(=O)O)[C@H]1CC[C@H]2[C@@H]3[C@H](O)C[C@@H]4C[C@H](O)CC[C@]4(C)[C@H]3CC[C@]12C` [CHENODIOL], the result in [2], in [5], in [6], in series [7], in [8] and in series [11] was Active. Further, the outcome in series [12], in series [13], in series [14], in series [15], in series [16] and in series [18] was Active. For the same molecule, the outcome in [19], in series [21] and in series [22] was Active. The Activity entry was “Non-Toxic” in series [3]; “Non-Toxic” in series [4]; 150% in series [9]; “Dose-dependent effect” in [17]; “Non-Toxic” in series [20]. Further, the result in [10] was inactive.
